Data published in ChEMBL document CHEMBL1145129, “Design, synthesis, and anticancer properties of 4,4'-dihydroxybenzophenone-2,4-dinitrophenylhydrazone and analogues” (J Med Chem, 2003).
In brackets after ≈: the same amount, converted by molar mass.

Legend:
[1] = tested on: Colon carcinoma cell; experiment: In vitro cytotoxicity was tested in human colon tumor cells; type: functional, cell-based
How it was run: (§1)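 Fresh surgical human tumor specimens minced to ≤0.1 mm fragments in RPMI-1640 with 10% FBS, streptomycin and penicillin (10⁶–10⁸ cells/mL), explanted into slide flasks. Exposed 24 h at 37 °C, 5% CO₂, to test agent 0.1–20 μg/mL (≥5 doses over 3 logs), in duplicate. Washed, recultured 7–14 days, fixed, HPF cell counts vs control; IC50 (SD) from percent growth.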

[2] = In vitro cytotoxicity in SN 12 PM6 cell line; type: functional, cell-based; settings: Homo sapiens
How it was run: (§2)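 Established tumor lines kept in RPMI-1640 with 10% fetal calf serum and penicillin/streptomycin at 36 °C, 10% CO₂. Seeded 2000–3000 cells/well; hydrazone-containing medium added after 18 h, then 36 h further culture. Viable cells read by MTT absorbance at 570 nm; cytostasis (%) = (1 − A_treated/A_control) × 100.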

[3] = In vitro cytotoxicity in K 1735 M2 cell line; type: functional
[4] = tested on: Melanoma tumor cell line; experiment: In vitro cytotoxicity against Human melanoma tumor cells; Not available.; type: functional, cell-based; how it was run: as §1
[5] = In vitro cytotoxicity in KM 12L4 cell line; type: functional, cell-based; settings: Homo sapiens; how it was run: as §2
[6] = In vitro cytotoxicity in KM 12 C cell line; type: functional; settings: Homo sapiens, KM12C; how it was run: as §2
[7] = organism: Homo sapiens; experiment: In vitro cytotoxicity against Human lung tumor cells.; type: functional; how it was run: as §1
[8] = In vitro cytotoxicity in Human breast tumor cells; type: functional, cell-based; how it was run: as §1
[9] = tested on: MDA-MB-435; experiment: In vitro cytotoxicity in MDA-MB-435 cell line; type: functional, cell-based; settings: Homo sapiens; how it was run: as §2
[10] = In vitro cytotoxicity in MDA-MB-435/lung met cell line; type: functional; settings: Homo sapiens; how it was run: as §2
[11] = In vitro cytotoxicity in KM 12 SM cell line; type: functional; settings: Homo sapiens, KM12
How it was run: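 Established lines kept in RPMI-1640 with 10% fetal calf serum and penicillin/streptomycin at 36 °C, 10% CO₂. Cells seeded at 2000–3000 cells/well, hydrazones added at several concentrations after 18 h, and exposed a further 36 h. Viable cells read by MTT absorbance at 570 nm; cytostasis (%) = (1 − A/B)×100 against untreated control.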

[12] = organism: Homo sapiens; experiment: In vitro cytotoxicity in Human ovary tumor cells; type: functional; settings: Female gonad; how it was run: as §1
[13] = tested on: Melanoma tumor cell line; experiment: In vitro cytotoxicity against Human melanoma tumor cells.; type: functional, cell-based; how it was run: as §1
[14] = organism: Homo sapiens; experiment: In vitro cytotoxicity against Human lung tumor cells; Not available.; type: functional; how it was run: as §1
[15] = tested on: breast cancer cells (Homo sapiens); experiment: In vitro cytotoxicity in Human breast tumor cells

SMILES | IC50 [1] [µg/mL] | IC50 [4] | IC50 [7] [µg/mL] | IC50 [8] [µg/mL] | IC50 [12] [µg/mL] | IC50 [13] [µg/mL] | IC50 [14] | other results
O=[N+]([O-])c1ccc(/N=N/c2c3cccc(O)c3c(O)c3c(O)cccc23)c([N+](=O)[O-])c1 | 0.03 (≈ 0.0714 µM) | Not Active | 0.12 (≈ 0.285 µM) | 0.03 (≈ 0.0714 µM) |  |  |  | IC50 [2]: 0.03 µg/mL (≈ 0.0714 µM); IC50 [3]: 0.02 µg/mL (≈ 0.0476 µM); IC50 [5]: 0.02 µg/mL (≈ 0.0476 µM); IC50 [6]: 0.03 µg/mL (≈ 0.0714 µM); IC50 [9]: 0.02 µg/mL (≈ 0.0476 µM); IC50 [10]: 0.03 µg/mL (≈ 0.0714 µM); IC50 [11]: 0.05 µg/mL (≈ 0.119 µM)
CC(=O)c1ccc2c(c1)/C(=N\Nc1ccc([N+](=O)[O-])cc1[N+](=O)[O-])c1ccc(C(C)=O)cc1-2 | 0.7 (≈ 1.58 µM) |  | > 5 | > 5 | 0.9 (≈ 2.03 µM) | 0.5 (≈ 1.13 µM) |  | 
O=[N+]([O-])c1ccc(/N=N/c2c3ccccc3c(O)c3c(O)c(O)ccc23)c([N+](=O)[O-])c1 | 0.25 (≈ 0.595 µM) |  | > 10 | 0.007 (≈ 0.0167 µM) | > 10 | > 5 |  | 
O=[N+]([O-])c1ccc(N/N=C(\c2ccc(O)cc2)c2ccc(Cl)cc2)c([N+](=O)[O-])c1 | > 10 | Not Active |  |  |  |  | Not Active | IC50 [15]: 8.7 µg/mL (≈ 21.1 µM)
O=[N+]([O-])c1ccc(N/N=C(\c2ccccc2)c2ccc(O)cc2)c([N+](=O)[O-])c1 | 0.5 (≈ 1.32 µM) |  |  |  | 0.3 (≈ 0.793 µM) | > 10 | Not Active | IC50 [15]: 5 µg/mL (≈ 13.2 µM)
O=[N+]([O-])c1ccc(NN=c2c3ccccc3[s+]([O-])c3ccccc23)c([N+](=O)[O-])c1 (centres undefined) | > 10 |  | > 10 | > 10 | > 10 | > 10 |  | 
O=[N+]([O-])c1ccc(NN=C(c2ccc(O)cc2O)c2ccc(O)cc2O)c([N+](=O)[O-])c1 | > 5 | Not Active | > 5 |  | 0.03 (≈ 0.0704 µM) |  |  | IC50 [15]: > 10 µg/mL
O=[N+]([O-])c1ccccc1NN=C(c1ccc(O)cc1)c1ccc(O)cc1 | 4.7 (≈ 13.5 µM) | Not Active |  |  |  |  | Not Active | IC50 [15]: 3.9 µg/mL (≈ 11.2 µM)
O=[N+]([O-])c1ccc(/N=N/c2c3cc(O)ccc3c(NNc3ccc([N+](=O)[O-])cc3[N+](=O)[O-])c3cc(O)ccc23)c([N+](=O)[O-])c1 | 3.9 (≈ 6.5 µM) | Not Active | 1 (≈ 1.67 µM) | 2.5 (≈ 4.16 µM) |  |  |  | 
CC(=O)Oc1cccc2c(/N=N/c3ccc([N+](=O)[O-])cc3[N+](=O)[O-])c3cccc(O)c3c(O)c12 | 0.03 (≈ 0.0649 µM) |  |  | 0.05 (≈ 0.108 µM) | 0.4 (≈ 0.865 µM) | 0.097 (≈ 0.21 µM) | Not Active | 
CC(=O)Oc1ccc(C(=NNc2ccc([N+](=O)[O-])cc2[N+](=O)[O-])c2ccc(OC(C)=O)cc2)cc1 | > 10 |  | > 10 |  | > 10 | > 10 |  | 
O=[N+]([O-])c1ccc(/N=N/c2c3ccccc3c3c4c(cccc24)NN3)c([N+](=O)[O-])c1 | > 5 | Not Active |  | > 5 | > 5 |  | Not Active | 
O=[N+]([O-])c1ccc(N/N=C2\c3ccccc3-c3cccc(O)c32)c([N+](=O)[O-])c1 | > 5 | Not Active |  | 7.5 (≈ 19.9 µM) |  |  | Not Active | 
Nc1ccc2c(NNc3ccc([N+](=O)[O-])cc3[N+](=O)[O-])c3cc(N)ccc3c(/N=N/c3ccc([N+](=O)[O-])cc3[N+](=O)[O-])c2c1 | > 5 | Not Active |  | > 5 | > 5 |  | Not Active | 
O=[N+]([O-])c1ccc(NN=C2c3cc(O)ccc3-c3ccc(O)cc32)c([N+](=O)[O-])c1 | 0.06 (≈ 0.153 µM) |  | > 10 | 0.05 (≈ 0.127 µM) | 0.08 (≈ 0.204 µM) | 4.1 (≈ 10.5 µM) |  | 
CN(C)c1ccc(C(=NNc2ccc([N+](=O)[O-])cc2[N+](=O)[O-])c2ccc(N(C)C)cc2)cc1 | 10 (≈ 22.3 µM) |  |  | 4.2 (≈ 9.36 µM) |  | 5 (≈ 11.1 µM) | Not Active | 
O=[N+]([O-])c1ccc(N(Cc2ccccc2)N=c2c3ccccc3oc3ccccc23)c([N+](=O)[O-])c1 |  |  |  | > 10 | > 10 | > 10 | Not Active | 
